Series [1] can be described thus: folding enthalpy; higher = less favourable; fluorescence melt of hairpins on a sequencing array, two-state fit. Conditions: sodium 0.088 M. Summed up:
(§1)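 Bootstrapped two-state fits yielded melting temperature and folding enthalpy for library hairpins. Cy3 fluorescence, with annealed Cy3 and quencher oligos, was imaged on a sequenced MiSeq flow cell in 50 mM Na-HEPES pH 8.0, 25 mM NaCl in 2.5 °C steps up to 60 °C, and normalised to pre-quench Cy3 and to control constructs. Four replicates were combined by inverse variance, and fitted temperatures were raised by 9.35 °C to match UV melts.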

Series [2] can be described thus: melting temperature; fluorescence melt of hairpins on a sequencing array, two-state fit, raised by 9.35 °C to match UV melts. The note with it: sodium 0.088 M. In a few lines: as §1

Consider GAACAGCGAAAGCTTTTC (((.(((....))).))), for which the folding enthalpy in series [1] was -19.9 kcal/mol. In series [2], the Tm was 37.8 °C.

For the sequence GAACGGCGAAAGCCTTC (((.(((....)))))), in series [1], the folding enthalpy was -12.4 kcal/mol. The Tm in series [2] was found to be 39.3 °C.

For the sequence GATCCAACAGTGGATC ((((((....)))))), the folding enthalpy in series [1] was -32.1 kcal/mol. In series [2], the Tm amounted to 47.1 °C.

For GCGTCAGGAAACTAACGC ((((.((....)).)))), in series [1], the folding enthalpy is -28.1 kcal/mol. Moreover, the Tm in series [2] came out at 44.7 °C.

As to GCGATAAGTCGC ((((....)))), in series [1], the folding enthalpy was -18.9 kcal/mol. Also, the Tm in series [2] worked out at 49.8 °C.

In the case of CGCCGCGGAAACGCTGCG (((.(((....))).))), the folding enthalpy in series [1] was -37.6 kcal/mol. In addition, in series [2], the Tm was determined as 57.6 °C.

With GATACCCGAAAGGGAATC (((.(((....))).))), the folding enthalpy in series [1] was -23.9 kcal/mol. The Tm in series [2] came out at 48 °C.

As for GCTGGCGAAAGCCTGAGC ((((((....)))..))), in series [1], the folding enthalpy is -14.8 kcal/mol. Besides, the Tm in series [2] is 50.2 °C.

GATCGGCCACCCGATC ((((((....)))))): the folding enthalpy in series [1] was -39.9 kcal/mol. For the same sequence, in series [2], the Tm turned out to be 54.9 °C.

Consider GTAGTCGAAAGACCTTAC ((((((....)))..))), for which, in series [1], the folding enthalpy is -14.1 kcal/mol. Moreover, in series [2], the Tm is 29.4 °C.

For GGAGGTCGAAAGACTTCC (((.(((....))).))), the folding enthalpy in series [1] is -37.5 kcal/mol. In series [2], the Tm is 53.5 °C.

Turning to GTGAGAGCGAAAGCTCAC (((..(((....)))))), the folding enthalpy in series [1] is -14.5 kcal/mol. The Tm in series [2] amounted to 48.6 °C.

For GATCTAGGGGTAGATC ((((((....)))))), the folding enthalpy in series [1] is -30.2 kcal/mol. Further, the Tm in series [2] was found to be 36.4 °C.

With GACACCACGAAAGTGGTC (((..(((....)))))), the folding enthalpy in series [1] was -6.51 kcal/mol. In series [2], the Tm worked out at 39 °C.

For the sequence GCGGAGGGAAACCTCTGC ((.((((....)))).)), in series [1], the folding enthalpy was -40.3 kcal/mol. Also, the Tm in series [2] is 58.2 °C.

In the case of GCATACGAAAGTAATGC ((((((....))).))), in series [1], the folding enthalpy is -35.4 kcal/mol. The Tm in series [2] is 50.1 °C.

For GTTTGGGGAAACCTAAAC ((((.((....)).)))), the folding enthalpy in series [1] is -35.5 kcal/mol. In series [2], the Tm was determined as 40 °C.

Turning to GATCGCTGGAGCGATC ((((((....)))))), the folding enthalpy in series [1] is -37.8 kcal/mol. Moreover, in series [2], the Tm was 68.5 °C.

For GCGTTTGGAAACAGACGC ((((.((....)).)))), in series [1], the folding enthalpy was -39.4 kcal/mol. Further, in series [2], the Tm was 52.7 °C.

For GCTCAGCGAAAGCTATGC ((..(((....)))..)), the folding enthalpy in series [1] was -12.6 kcal/mol. Further, the Tm in series [2] is 36.4 °C.

Regarding GCGGCCCGCCGC ((((....)))), the folding enthalpy in series [1] is -16.9 kcal/mol. Further, the Tm in series [2] was 68.7 °C.

GTTGAAGCGAAAGCTAAC (((..(((....)))))): the folding enthalpy in series [1] was -13.5 kcal/mol. Further, in series [2], the Tm was found to be 34.3 °C.

For the sequence GCCTTCGAAAGAAACGGC ((((((....)))..))), in series [1], the folding enthalpy is -23.7 kcal/mol. Besides, the Tm in series [2] turned out to be 36.2 °C.

For the sequence GATCGTGTAAACGATC ((((((....)))))), in series [1], the folding enthalpy is -42.2 kcal/mol. The Tm in series [2] amounted to 66.5 °C.

For GATTGAGGAAACTCAACC (.(((((....))))).), the folding enthalpy in series [1] is -17.1 kcal/mol. In addition, the Tm in series [2] turned out to be 31.3 °C.

Turning to GAAACGGGAAACCGTTCC (.(((((....))))).), the folding enthalpy in series [1] is -14.6 kcal/mol. For the same sequence, in series [2], the Tm came out at 39.4 °C.

GATCCGGCACGGATC ((((((...)))))): in series [1], the folding enthalpy was -36 kcal/mol. In addition, in series [2], the Tm turned out to be 69.2 °C.

For the sequence GTCAACGAAAGTTAAGAC ((((((....)))..))), the folding enthalpy in series [1] was -19.2 kcal/mol. Also, the Tm in series [2] is 31.3 °C.

For the sequence GTACATCGAAAGATATAC (((.(((....))).))), the folding enthalpy in series [1] is -16 kcal/mol. Besides, the Tm in series [2] was 29.6 °C.

As to CGTGCACGGAAACGTACG (((..(((....)))))), the folding enthalpy in series [1] is -8.88 kcal/mol. Moreover, in series [2], the Tm was 33.2 °C.

As for GCGTCGCGAAAGCTATGC ((.(.((....)).).)), in series [1], the folding enthalpy is -20.1 kcal/mol. Also, in series [2], the Tm is 45 °C.

As to GGCTTGGGAAACTAAGCC (((((.(....).))))), the folding enthalpy in series [1] is -45.5 kcal/mol. Also, the Tm in series [2] came to 52.2 °C.

For GGTTCTCGAAAGAGCACC (((.(((....))).))), the folding enthalpy in series [1] is -31.1 kcal/mol. Further, the Tm in series [2] is 45.9 °C.

As to GATCAGAGAGCTGATC ((((((....)))))), the folding enthalpy in series [1] is -31 kcal/mol. Further, in series [2], the Tm came out at 46.2 °C.

Regarding GGCGTCGAAAGACAGGCC ((((((....)))..))), the folding enthalpy in series [1] is -31.3 kcal/mol. For the same sequence, the Tm in series [2] was determined as 55 °C.

For the sequence GGAAACGAAAGTTGTCC ((((((....))).))), the folding enthalpy in series [1] was -18.2 kcal/mol. Moreover, the Tm in series [2] worked out at 31.5 °C.

With GAAGCAGAAATGCTTC ((((((....)))))), the folding enthalpy in series [1] is -35.3 kcal/mol. In addition, in series [2], the Tm turned out to be 54.5 °C.

Source of the values: the array DNA melting data of Ke et al. (doi:10.1101/2024.01.08.574731).
